Hits are enriched below; roughly 2.6% of the tested compounds scored in any of these assays.
proCasp7 act: procaspase-7 activators, primary screen, counter-screen for procaspase-3 activator project, biochemical, absorbance, HTS, human. AID 463210, 2010. activation, % at 8.5 µM. recombinant procaspase-7, Ac-DEVD-pNA absorbance 405 nm; D23A/D198A/D206A triple mutant, cannot self-cleave; scale: DMSO 0, 5 µM enzyme 100. 0.093% of 330,000 active. Caspase-7 (Homo sapiens), P55210;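 active = percent activation above the screen-wide mean plus 3 SD, cut at about 25% in these data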
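Assay system: Uncleavable procaspase-7 mutant enzyme | Input: 2 µM procaspase-7 mutant as dispensed | Timing: 1 h compound preincubation, 2 h substrate cleavage, 25 °C | Repeats: One well per compound | Control set: DMSO wells as 0%, DMSO with 5 µM added PC-7 as 100% | Technique: Epi-absorbance of released pNA at 405 nm, two timepoints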
PolyA inh: polyadenylation inhibitors in yeast reporter cells, primary screen, luminescence, S. cerevisiae. S. cerevisiae SKY197-pL101 polyadenylation reporter, beta-gal luminescence; efflux-impaired pdr1/pdr3 knockout yeast; score 100 = 6 SD above DMSO. activity score, % at 12 µM. 0.02% of 300,000 active. AID 1875, 2009;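 active = lowest replicate activity score at least 50, where 100 means six control SD above control mean; inconclusive = lowest score under 50 but half or more replicates reach 50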;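 note: yeast exposed to compound for 9 h at 30 °C; higher score means more reporter readthrough which indicates perturbed polyadenylation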
proCasp3 act: activators of human procaspase-3 D3A mutant, primary screen, biochemical, absorbance, PC-3 D3A mutant, single concentration; Caspase-3 (Homo sapiens), P42574; recombinant procaspase-3 D3A, Ac-DEVD-pNA absorbance 405 nm; activation, % at 8.5 µM; 0.11% of 330,000 active;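 active = activation above the mean of all tested compounds plus 3 SD, cut at about 21% in these data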;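 note: 0% = DMSO alone and 100% = DMSO wells spiked with extra 5 µM PC-3 D3A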
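Assay system – Procaspase-3 D3A mutant, all three cleavage aspartates alanine · Controls – DMSO-only low control, 5 µM PC-3 D3A high control · Schedule – 1 h compound preincubation, 2 h substrate hydrolysis at 25 °C · Signal – 405 nm absorbance of p-nitroaniline, reads at 0 and 120 min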
AHR act: AHR activators, primary screen, cell-based, luminescence, luciferase reporter, human; Aryl hydrocarbon receptor (Homo sapiens), P35869; AHR-responsive luciferase reporter cells; activation, % at 5 µM; 2.5% of 320,000 active; in the data active = activation above about 47%;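 note: 0% = vehicle wells and 100% = reference agonist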
Target sequence (P35869 whole entry, looked up): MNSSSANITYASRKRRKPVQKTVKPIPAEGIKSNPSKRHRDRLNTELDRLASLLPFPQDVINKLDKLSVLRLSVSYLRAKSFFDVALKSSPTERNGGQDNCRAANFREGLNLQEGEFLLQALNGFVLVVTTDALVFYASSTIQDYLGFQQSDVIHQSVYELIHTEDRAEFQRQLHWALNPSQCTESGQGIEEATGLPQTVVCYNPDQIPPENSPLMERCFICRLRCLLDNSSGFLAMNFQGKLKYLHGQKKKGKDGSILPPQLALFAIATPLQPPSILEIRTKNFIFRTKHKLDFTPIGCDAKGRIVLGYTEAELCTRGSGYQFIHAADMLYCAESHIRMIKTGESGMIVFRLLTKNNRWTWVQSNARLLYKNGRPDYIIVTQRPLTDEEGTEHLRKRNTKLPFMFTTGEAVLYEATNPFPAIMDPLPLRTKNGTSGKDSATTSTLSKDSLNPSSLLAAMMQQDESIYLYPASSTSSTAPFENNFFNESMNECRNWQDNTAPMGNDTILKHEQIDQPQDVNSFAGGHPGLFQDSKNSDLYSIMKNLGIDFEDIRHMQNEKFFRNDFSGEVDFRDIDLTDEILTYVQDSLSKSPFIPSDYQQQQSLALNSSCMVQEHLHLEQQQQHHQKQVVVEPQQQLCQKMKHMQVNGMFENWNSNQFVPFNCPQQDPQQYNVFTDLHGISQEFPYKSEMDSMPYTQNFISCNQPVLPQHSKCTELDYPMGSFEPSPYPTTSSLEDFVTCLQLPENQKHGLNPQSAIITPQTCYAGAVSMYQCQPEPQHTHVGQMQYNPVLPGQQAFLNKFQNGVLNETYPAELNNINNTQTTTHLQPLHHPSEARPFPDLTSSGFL
PC3 dual counter: procaspase-3 activators, counter-screen for dual procaspase-3/7 activator project, biochemical, absorbance, PC-3 D3A mutant, human. activation, % at 8.5 µM. recombinant PC-3 D3A, Ac-DEVD-pNA absorbance 405 nm; aspartates 9, 28, 175 changed to alanine; 100% = enzyme control. 290 tested, under 10 active. AID 493114, 2011. shares compounds with proCasp7 act;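 active = mean percent activation across triplicates above a set limit taken from the earlier primary procaspase-3 screen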;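 note: 0% = DMSO wells and 100% = DMSO wells with 5 µM added PC-3 D3A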
PC7 dual conf: activation of procaspase-7 enzyme – biochemical, absorbance, human, dual procaspase-3/-7 activator project, confirmation. 290 tested, under 10 active. activation, % at 8.5 µM. shares compounds with proCasp7 act. AID 493115, 2011. recombinant procaspase-7, Ac-DEVD-pNA absorbance 405 nm; D23A/D198A/D206A mutant that cannot self-cleave;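 active = mean activation above a set limit carried over from the earlier primary screen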;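 note: 0% = DMSO only and 100% = DMSO with added 5 µM PC-7 enzyme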
Numbers without * were called inactive; ? = inconclusive; . = no result given.

SMILES | proCasp7 act | PolyA inh | proCasp3 act | AHR act | PC3 dual counter | PC7 dual conf
CC(C)C(=O)Nc1cccc(-c2cnc3ccccc3n2)c1 | 7.0 | -16.5 | 3.2 | -2.2 | . | .
c1cnc2cc(-c3ccsc3)ncc2c1 | 2.5 | . | 5.2 | -7.8 | . | .
O=C(Nc1cccc(O)c1)c1cccc(S(=O)(=O)N2CCCC2)c1 | 25.7* | 3.5 | -6.9 | 3.5 | 1.0 | 0.8
CN(C)c1nc(-c2cccs2)cc(C(F)(F)F)c1C#N | 39.0* | -10.3 | -7.2 | 0.7 | -31.5 | -35.8
COCC(=O)Nc1cccc(Br)c1 | 26.1* | -21.6 | 4.7 | -1.9 | 2.5 | -2.5
COc1ccc(N2CC(NS(=O)(=O)c3ccc(F)cc3)CC2=O)cc1 (stereo not given) | 9.1 | 11.6 | 2.1 | -5.0 | . | .
CCn1nc(NC(=O)c2ccccc2)c2cc3cccc(C)c3nc21 | 49.8* | -12.0 | 53.4* | 28.2 | -29.1 | -35.3
COc1ccc(-c2cc3nc(-c4ccccc4)cc(N4CCCC(O)C4)n3n2)cc1 (stereo not given) | 58.4* | -7.7 | 28.9* | 32.1 | -1.6 | -5.1
Cn1ccnc1C(OC(=O)c1ccccc1)C(F)(F)F (stereo not given) | 2.5 | -9.8 | -3.0 | 1.2 | . | .
Nc1c(S(=O)(=O)c2cccs2)c2nc3ccccc3nc2n1Cc1cccs1 | 77.7* | 7.1 | 81.6* | 0.2 | -11.1 | -21.4
COc1ccc(CNC(=O)C2CCN(c3cc(C(=O)Nc4cccc(OC)c4)ccn3)CC2)cc1 | 52.9* | -11.0 | 6.1 | 9.7 | 0.2 | 3.6
O=C(Cc1cc(=O)oc2cc(O)ccc12)NC(Cc1ccc(Cl)cc1)C(=O)O (stereo not given) | 26.9* | -3.1 | 19.5 | 3.5 | -30.4 | -35.9
CCOc1cc(C2C(C(=O)OC)=CN(Cc3ccc(Cl)cc3)C=C2C(=O)OC)ccc1O | 56.1* | -17.6 | 27.4* | 7.8 | -1.5 | -2.6
Clc1cccc(-c2nc(NCCN3CCOCC3)c3ccccc3n2)c1 | 4.0 | -5.0 | 5.2 | 11.4 | . | .
Cc1ccc(C2(c3ccccc3)NC(=O)N(CC(=O)N(C)C3CCS(=O)(=O)C3)C2=O)cc1C (stereo not given) | 2.4 | . | -3.6 | 0.1 | . | .
Cc1cc(=O)oc2cc(OCC(=O)N(C)C3CCS(=O)(=O)C3)c(Cl)cc12 (stereo not given) | -3.7 | -0.6 | 3.0 | -0.5 | . | .
CCOc1ccc(N(CC(=O)NN=C2CCN(C)CC2)S(=O)(=O)c2ccc(Br)cc2)cc1 | . | -5.0 | . | . | . | .
O=C(CSCc1ccc(Cl)cc1)N/N=C/c1ccc(OCC(=O)Nc2ccccc2)cc1 | 28.5* | -3.1 | 1.6 | 3.6 | 0.0 | 0.6
O=C(NC1CCCN(C2Cc3ccccc3C2)C1)c1ccc(F)cc1Cl (stereo not given) | 7.0 | -13.7 | 5.5 | 4.2 | . | .
Cc1ccc2nc(-c3ccc(NC(=O)C(C)Sc4nncs4)cc3)sc2c1 (stereo not given) | 29.9* | ? | 3.0 | -10.7 | 1.5 | -2.2
CCC(C)NC(=O)c1ccc(-n2c(=S)[nH]c3ccccc3c2=O)cc1 (stereo not given) | -3.8 | 6.1 | -4.2 | -0.6 | . | .
COc1cc(OC)c(OC)cc1/C=C1/Cc2ccccc2C1=O | 27.6* | 9.0 | 13.3 | 7.4 | -1.2 | 0.7
Cc1ccc(Cl)cc1Nc1nc(-c2sc(NC(=O)c3ccco3)nc2C)cs1 | -2.9 | 16.0 | -11.7 | 28.5 | . | .
COc1ccc(-c2cc3nc(-c4ccccc4)cc(N4CCC(O)CC4)n3n2)cc1 | 32.4* | -9.6 | -2.4 | 21.2 | -0.8 | -5.5
Cc1cccc2cc3c(NC(=O)C(C)(C)C)nn(CC(C)C)c3nc12 | 35.3* | -11.3 | 36.3* | 12.9 | -29.2 | -35.8
SMILES | proCasp7 act | PolyA inh | proCasp3 act | AHR act | PC3 dual counter | PC7 dual conf
COC(=O)CSc1nc(C)c(C(=O)Nc2ccccc2C)c(-c2ccc(Cl)cc2)c1C#N | 32.3* | -0.5 | 20.8 | -2.9 | 3.8 | -22.2
Cc1ccc(C(=O)Nc2ccc3c(c2)OCO3)cc1S(=O)(=O)N1CCOCC1 | 7.4 | -12.5 | 6.7 | 33.5 | . | .
COc1cc(CNc2nc(C)c([N+](=O)[O-])c(C)c2C#N)cc(OC)c1 | 3.4 | -4.8 | 2.5 | 7.7 | . | .
CCc1ccc(-n2nc3cc(C)c(N)cc3n2)cc1 | 27.9* | 5.0 | 34.8* | 0.3 | -30.0 | -34.5
O=C(NC(=S)Nc1ccccc1N1CCN(C(=O)c2ccccc2)CC1)c1ccccc1F | -5.0 | 4.3 | -4.1 | 1.7 | . | .
C/C(=N\NC(=O)C(=O)Nc1cccc(Cl)c1C)c1ccncc1 | -1.4 | 5.9 | -1.1 | -1.0 | . | .
CS(=O)(=O)c1ccc(Cl)c(NC(=O)COc2ccc3c(c2)CCC3)c1 | 2.8 | 1.6 | -0.1 | 1.1 | . | .
Cc1cccc(NC(=S)NCc2ccc(F)cc2)c1C | 0.9 | -6.0 | 5.1 | 0.0 | . | .
CC(COc1ccc(C(C)C)cc1)NC(=O)c1ccc(Br)o1 (stereo not given) | 3.5 | 16.6 | 1.8 | 9.4 | . | .
COc1ccc(C(=O)N/C(=C\c2cn(C)c3ccccc23)C(=O)N2CCN(C)CC2)cc1 | 0.1 | 7.3 | 5.2 | 23.4 | . | .
Cc1ccccc1OCCC(=O)OCC(=O)NC1CC1 | 2.5 | -8.4 | 8.7 | 1.8 | . | .
O=C(Oc1ccccc1O)c1cccc2ccccc12 | 10.0 | -21.6 | 0.0 | 22.6 | . | .
O=S(=O)(Nc1ccccn1)c1cccs1 | -4.4 | -1.9 | -2.5 | -0.4 | . | .
COc1ccccc1NC(=O)Nc1cccc(NC(C)=O)c1 | 74.3* | -11.2 | 2.1 | 6.2 | 1.8 | 0.3
COc1cccc(NC(=O)c2ccnc(N3CCC(C(=O)NCc4cc(OC)ccc4OC)CC3)c2)c1 | 33.5* | -6.1 | 3.5 | 10.6 | 5.9 | 9.0
COc1ccccc1NC(=O)C(=O)NCc1ccccc1Cl | 2.4 | -5.5 | -4.1 | 4.5 | . | .
COc1cccc(-c2nc(-c3ccccc3)no2)c1 | -7.4 | 4.1 | -1.5 | 38.2 | . | .
C=CCSc1nnc(-c2cc3c(s2)-c2ccccc2CC3)o1 | 27.7* | 13.1 | 18.1 | 66.1* | -28.9 | -27.3
O=C(O)CC(C(=O)NCc1ccccc1)C1CCCO1 (stereo not given) | 27.0* | -5.7 | -5.8 | -0.8 | 2.2 | 0.7
CCOP(=O)(OCC)C(Nc1ccc(C)cc1)c1ccco1 (stereo not given) | 8.8 | 9.8 | 5.8 | 1.0 | . | .
CS(=O)(=O)N1N=C(c2ccco2)CC1c1ccco1 (stereo not given) | 35.8* | 15.3 | -15.1 | 5.1 | -8.4 | -14.1

Assay outcomes: PubChem, several laboratories
